Experimental data: ChEMBL document CHEMBL1148747, “Structure-activity relationship studies of spinorphin as a potent and selective human P2X(3) receptor antagonist” (J Med Chem, 2007)
Activity calls are given as the source filed them. The calls are words filed in the database; no cut-off is given here. Residues, ends and D or L forms follow the SMILES beside them.

Key:
[1] = molecular target: T1, P2X purinoceptor 1 (Mus musculus) (UniProt P51576); experiment: Antagonist activity at mouse recombinant P2X1 receptor expressed in Xenopus oocytes assessed as inhibition of ATP-induced ion current at 10 uM by two electrode voltage clamping technique; format: functional, cell-based; settings: Oocyte
T1 sequence (whole entry): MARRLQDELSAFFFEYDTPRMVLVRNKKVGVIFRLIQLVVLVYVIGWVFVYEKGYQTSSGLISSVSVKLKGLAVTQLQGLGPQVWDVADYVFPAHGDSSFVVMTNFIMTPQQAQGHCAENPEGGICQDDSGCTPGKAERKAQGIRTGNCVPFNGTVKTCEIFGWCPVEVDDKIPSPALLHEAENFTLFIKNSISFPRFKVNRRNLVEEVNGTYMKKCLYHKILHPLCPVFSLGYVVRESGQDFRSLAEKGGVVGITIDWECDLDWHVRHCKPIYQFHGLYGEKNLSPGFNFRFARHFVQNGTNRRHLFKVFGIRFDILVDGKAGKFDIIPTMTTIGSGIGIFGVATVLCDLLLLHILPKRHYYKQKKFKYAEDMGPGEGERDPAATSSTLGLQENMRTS
In short: (§1)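 Defolliculated Xenopus oocytes injected with receptor cRNA (40 nL, 1 µg/mL). Incubated 24 h at 18 °C in Barth's solution, then kept at 4 °C for up to 12 days. Two-electrode voltage clamp at Vh -90 mV in Ringer's solution (Ba2+, pH 7.5, 18 °C). Peptide applied 20 min before 2 µM ATP; current inhibition measured against ATP-alone control; n = 4.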

[2] = molecular target: T2, P2X purinoceptor 7 (Homo sapiens) (UniProt Q99572); experiment: Antagonist activity at human recombinant P2X7 receptor expressed in HEK293 cells assessed as BzATP-induced ethidium accumulation at 10 uM; format: functional, cell-based
T2 sequence (whole entry): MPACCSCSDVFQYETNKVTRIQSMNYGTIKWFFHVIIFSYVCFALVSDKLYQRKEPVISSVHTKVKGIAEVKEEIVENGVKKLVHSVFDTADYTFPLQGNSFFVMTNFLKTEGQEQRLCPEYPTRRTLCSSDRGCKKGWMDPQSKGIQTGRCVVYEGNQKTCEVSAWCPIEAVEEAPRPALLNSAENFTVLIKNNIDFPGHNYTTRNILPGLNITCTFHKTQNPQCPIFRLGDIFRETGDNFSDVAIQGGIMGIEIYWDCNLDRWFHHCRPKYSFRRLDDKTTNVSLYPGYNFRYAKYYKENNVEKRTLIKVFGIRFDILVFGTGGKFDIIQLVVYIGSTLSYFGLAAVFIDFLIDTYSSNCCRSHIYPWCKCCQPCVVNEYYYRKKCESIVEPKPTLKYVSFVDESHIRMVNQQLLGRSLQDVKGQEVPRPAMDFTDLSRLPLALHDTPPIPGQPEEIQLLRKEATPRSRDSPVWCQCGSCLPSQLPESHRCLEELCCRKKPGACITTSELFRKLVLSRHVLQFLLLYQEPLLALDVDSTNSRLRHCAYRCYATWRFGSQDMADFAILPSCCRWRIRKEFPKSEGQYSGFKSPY
In short: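 HEK293 cells expressing human P2X7, grown in DMEM with 10% FBS. Cells resuspended in HEPES/KCl/glucose/EDTA buffer (pH 7.4) with 100 µM ethidium bromide, 2 × 10^5 cells/well. 6 µM BzATP given together with 10 µM compound, no preincubation. After 120 min at 37 °C, ethidium fluorescence read (ex 530/em 590 nm). Mean ± SEM, n = 3.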

[3] = molecular target: T3, P2X purinoceptor 3 (Homo sapiens) (UniProt P56373); experiment: Antagonist activity at human recombinant P2X3 receptor expressed in Xenopus oocytes assessed as inhibition of ATP-induced ion current at 100 nM by two electrode voltage clamping technique; settings: Oocyte
T3 sequence (whole entry): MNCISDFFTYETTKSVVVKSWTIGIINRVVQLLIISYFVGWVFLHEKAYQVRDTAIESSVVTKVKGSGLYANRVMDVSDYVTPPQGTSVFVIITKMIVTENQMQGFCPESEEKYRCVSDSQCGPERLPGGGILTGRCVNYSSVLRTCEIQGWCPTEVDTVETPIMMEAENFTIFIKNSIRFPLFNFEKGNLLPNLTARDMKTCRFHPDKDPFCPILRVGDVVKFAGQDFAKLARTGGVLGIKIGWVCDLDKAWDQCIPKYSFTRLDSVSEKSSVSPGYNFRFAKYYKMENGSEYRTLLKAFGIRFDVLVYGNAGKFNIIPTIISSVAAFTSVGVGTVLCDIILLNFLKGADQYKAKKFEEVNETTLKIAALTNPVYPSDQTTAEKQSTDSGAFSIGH

[4] = molecular target: T4, P2X purinoceptor 3 (Homo sapiens, UniProt P56373); experiment: Antagonist activity at human P2X3 receptor expressed in Xenopus oocytes assessed as inhibition of ATP-induced ion current by two electrode voltage clamping technique; format: functional, cell-based, Oocyte; in short: as §1
T4 sequence (P56373 whole entry): T3 sequence (whole entry)

[5] = molecular target: T3, P2X purinoceptor 3 (Homo sapiens); experiment: Antagonist activity at human recombinant P2X3 receptor expressed in Xenopus oocytes assessed as inhibition of ATP-induced ion current at 10 uM by two electrode voltage clamping technique; format: functional, cell-based; settings: Oocyte; in short: as §1
[6] = molecular target: T1, P2X purinoceptor 1 (Mus musculus); experiment: Antagonist activity at mouse recombinant P2X1 receptor expressed in Xenopus oocytes assessed as inhibition of ATP-induced ion current at 100 nM by two electrode voltage clamping technique; settings: Oocyte
[7] = molecular target: T4, P2X purinoceptor 3; experiment: Antagonist activity at human recombinant P2X3 receptor expressed in Xenopus oocytes assessed as inhibition of ATP-induced ion current in presence of 20 nM LVVYPWA peptide by two electrode voltage clamping technique; format: functional, cell-based, Oocyte

Row | Molecule | Activity [2] | inhibition [3] [%] | inhibition [1] [%] | other results
1 | H-LVVYAWT-OH | inactive | 12.9 |  | Activity [1]: inactive
2 | H-LVVYPAT-OH |  | 17 | 4.2 | inhibition [2]: 16.7%
3 | N[C@@H](Cc1ccc(O)cc1)C(=O)N1CCC[C@H]1C(=O)N[C@@H](Cc1c[nH]c2ccccc12)C(=O)O (H-Tyr-Pro-Trp-OH) |  |  |  | inhibition [5]: 15.6%
4 | CC(C)[C@H](N)C(=O)N[C@@H](Cc1ccc(O)cc1)C(=O)N1CCC[C@H]1C(=O)O (H-Val-Tyr-Pro-OH) |  |  |  | inhibition [5]: 16.2%
5 | C[C@@H](O)[C@H](NC(=O)[C@H](Cc1c[nH]c2ccccc12)NC(=O)[C@@H]1CCCN1)C(=O)O (H-Pro-Trp-Thr-OH) |  |  |  | inhibition [5]: 32.7%
6 | C[C@@H](O)[C@H](NC(=O)[C@H](Cc1c[nH]c2ccccc12)NC(=O)[C@@H]1CCCN1C(=O)[C@@H](N)Cc1ccc(O)cc1)C(=O)O (H-YPWT-OH) |  |  |  | inhibition [5]: 13.3%
7 | Cc1nc(/N=N/c2cc(S(=O)(=O)O)ccc2S(=O)(=O)O)c(COP(=O)(O)O)c(C=O)c1O [ISOPPADS] |  | 48.3 |  | IC50 [4]: 108 nM; inhibition [6]: 64.2%
8 | CC(C)[C@H](N)C(=O)N[C@@H](Cc1ccc(O)cc1)C(=O)N1CCC[C@H]1C(=O)N[C@@H](Cc1c[nH]c2ccccc12)C(=O)O (H-VYPW-OH) |  |  |  | Activity [5]: inactive
9 | H-LVVAPWT-OH | inactive | 52.3 |  | Activity [1]: inactive
10 | H-VVYPWT-OH |  |  |  | inhibition [5]: 29.3%
11 | CC(C)C[C@@H]1NC(=O)[C@H]([C@@H](C)O)NC(=O)[C@H](Cc2c[nH]c3ccccc23)NC(=O)[C@@H]2CCCN2C(=O)[C@H](Cc2ccc(O)cc2)NC(=O)[C@H](C(C)C)NC(=O)[C@H](C(C)C)NC1=O (HELM PEPTIDE1{L.V.V.Y.P.W.T}$PEPTIDE1,PEPTIDE1,1:R1-7:R2$$$V2.0) |  | 36.3 | 11.5 | inhibition [2]: 8.8%; IC50 [4]: 82.4 nM
12 | H-LVAYPWT-OH | inactive | 53.4 |  | Activity [1]: inactive
13 | H-VYPWT-OH |  |  |  | Activity [5]: inactive

Continued, in another order:

Row | Activity [2] | inhibition [3] [%] | inhibition [1] [%] | Molecule | other results
14 |  | 48.4 | 8.1 | H-LAVYPWT-OH | inhibition [2]: 7.6%; IC50 [4]: 32.4 nM
15 | inactive | 11.4 | 6.4 | CC(C)[C@@H]1NC(=O)[C@H](C)NC(=O)[C@H]([C@@H](C)O)NC(=O)[C@H](Cc2c[nH]c3ccccc23)NC(=O)[C@@H]2CCCN2C(=O)[C@H](Cc2ccc(O)cc2)NC(=O)[C@H](C(C)C)NC1=O (HELM PEPTIDE1{A.V.V.Y.P.W.T}$PEPTIDE1,PEPTIDE1,1:R1-7:R2$$$V2.0) | 
16 | inactive | 82.5 |  | H-AVVYPWT-OH | Activity [1]: inactive; IC50 [4]: 14.3 nM
17 |  | 67.2 | 7.4 | H-LVVYPWT-OH [SPINORPHIN] | IC50 [7]: 0.0481 nM; inhibition [2]: 8.3%; IC50 [4]: 0.0083 nM
18 | inactive |  | 15.5 | CC(C)C[C@@H](NC(=O)[C@H](NC(=O)[C@H](NC(=O)[C@@H](Cc1ccc(O)cc1)NC(=O)[C@H]1CCCN1C(=O)[C@@H](Cc1c[nH]c2ccccc12)NC(=O)[C@H](N)[C@@H](C)O)C(C)C)C(C)C)C(=O)O | 
